The test system of series [1] is U138-MG. Description: Antiproliferative activity against human U138MG cells assessed as reduction in cell viability at 100 uM after 24 hrs by MTS assay relative to control. It is filed as functional. The essentials: (§1)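 Glioma cells grown in DMEM with penicillin/streptomycin and FBS (15% or 5%, by line), 37 °C, 5% CO2; seeded and grown to semi-confluence, then exposed 24 h to 5, 10, 25, 50 and 100 μM. MTS reagent added for 2 h; absorbance at 490 nm. Viability expressed as percent of untreated control (100%); means ± SD of three independent experiments.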
In general terms: Formazan colour is commonly taken as a measure of viable cells.

In series [2] the target is T1, Kinesin family member 11 (Rattus norvegicus) (UniProt F1MAB8).
T1 sequence (whole entry): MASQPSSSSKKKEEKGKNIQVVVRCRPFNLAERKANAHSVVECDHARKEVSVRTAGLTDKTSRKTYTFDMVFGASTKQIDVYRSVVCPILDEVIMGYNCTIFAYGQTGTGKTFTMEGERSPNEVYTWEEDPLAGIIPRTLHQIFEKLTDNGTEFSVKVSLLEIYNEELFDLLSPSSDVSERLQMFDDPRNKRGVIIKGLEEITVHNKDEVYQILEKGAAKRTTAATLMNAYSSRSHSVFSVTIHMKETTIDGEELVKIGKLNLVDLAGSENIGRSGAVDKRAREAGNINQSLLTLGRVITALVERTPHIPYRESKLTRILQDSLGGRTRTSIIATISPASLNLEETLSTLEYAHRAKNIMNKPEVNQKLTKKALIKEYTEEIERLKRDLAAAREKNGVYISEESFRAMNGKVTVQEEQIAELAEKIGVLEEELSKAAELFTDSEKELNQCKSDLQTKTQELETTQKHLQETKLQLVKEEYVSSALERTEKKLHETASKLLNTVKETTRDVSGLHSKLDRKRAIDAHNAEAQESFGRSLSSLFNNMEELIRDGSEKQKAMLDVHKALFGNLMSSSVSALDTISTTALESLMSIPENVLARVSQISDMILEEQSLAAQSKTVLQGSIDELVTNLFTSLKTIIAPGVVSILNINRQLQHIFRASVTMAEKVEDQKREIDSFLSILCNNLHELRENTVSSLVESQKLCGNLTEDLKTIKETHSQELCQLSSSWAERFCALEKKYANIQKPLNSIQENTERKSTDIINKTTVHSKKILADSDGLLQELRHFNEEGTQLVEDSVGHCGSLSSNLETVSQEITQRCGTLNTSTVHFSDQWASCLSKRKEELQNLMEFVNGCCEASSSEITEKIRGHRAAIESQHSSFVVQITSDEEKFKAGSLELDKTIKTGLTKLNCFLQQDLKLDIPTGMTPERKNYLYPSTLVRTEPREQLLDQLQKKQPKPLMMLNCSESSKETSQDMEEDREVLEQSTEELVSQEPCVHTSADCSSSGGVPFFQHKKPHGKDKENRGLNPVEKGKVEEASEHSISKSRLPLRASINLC
As to the kind of experiment: Inhibition of EG5 in rat C6 cells assessed as monopolar spindle formation at 100 uM after 24 hrs by Hoechst staining based immunofluorescence microscopic method. It is filed as cell-based. In short, it runs like this: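 Glioma cells allowed to adhere 48 h, then treated 24 h (U138: 150 or 200 μM; C6: 50 or 100 μM). Fixed cells probed with rabbit anti-α-tubulin for 90 min, then FITC goat anti-rabbit for 1 h, with Hoechst nuclear counterstain. Monopolar spindles scored by confocal microscopy at 600×.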

For another series, the system named is C6 (Rattus norvegicus). Description: Cell cycle arrest in rat C6 cells assessed as accumulation at G2/M phase at 100 uM after 24 hrs by propidium iodide staining based flow cytometry relative to control. On the technique in general: A flow cytometer gives signals particle by particle.
Series [3] deals with C6. As to the kind of experiment: Induction of apoptosis in rat C6 cells at 100 uM after 48 hrs by Annexin V/propidium iodide staining based flow cytometry. It is filed as functional, cell-based. In short, it runs like this:
(§2)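 After 48 h exposure (U138: 150 or 200 μM; C6: 50 or 100 μM), cells washed twice in cold PBS pH 7.4 and counted. 10^5 cells stained with FITC-annexin V and PI in binding buffer, 15 min at room temperature in the dark, then read by two-colour flow cytometry. Early apoptotic annexin+/PI−, late apoptotic annexin+/PI+, necrotic annexin−/PI+.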

Series [4] addresses T2, Kinesin-like protein KIF11 (Homo sapiens) (UniProt P52732).
T2 sequence (whole entry): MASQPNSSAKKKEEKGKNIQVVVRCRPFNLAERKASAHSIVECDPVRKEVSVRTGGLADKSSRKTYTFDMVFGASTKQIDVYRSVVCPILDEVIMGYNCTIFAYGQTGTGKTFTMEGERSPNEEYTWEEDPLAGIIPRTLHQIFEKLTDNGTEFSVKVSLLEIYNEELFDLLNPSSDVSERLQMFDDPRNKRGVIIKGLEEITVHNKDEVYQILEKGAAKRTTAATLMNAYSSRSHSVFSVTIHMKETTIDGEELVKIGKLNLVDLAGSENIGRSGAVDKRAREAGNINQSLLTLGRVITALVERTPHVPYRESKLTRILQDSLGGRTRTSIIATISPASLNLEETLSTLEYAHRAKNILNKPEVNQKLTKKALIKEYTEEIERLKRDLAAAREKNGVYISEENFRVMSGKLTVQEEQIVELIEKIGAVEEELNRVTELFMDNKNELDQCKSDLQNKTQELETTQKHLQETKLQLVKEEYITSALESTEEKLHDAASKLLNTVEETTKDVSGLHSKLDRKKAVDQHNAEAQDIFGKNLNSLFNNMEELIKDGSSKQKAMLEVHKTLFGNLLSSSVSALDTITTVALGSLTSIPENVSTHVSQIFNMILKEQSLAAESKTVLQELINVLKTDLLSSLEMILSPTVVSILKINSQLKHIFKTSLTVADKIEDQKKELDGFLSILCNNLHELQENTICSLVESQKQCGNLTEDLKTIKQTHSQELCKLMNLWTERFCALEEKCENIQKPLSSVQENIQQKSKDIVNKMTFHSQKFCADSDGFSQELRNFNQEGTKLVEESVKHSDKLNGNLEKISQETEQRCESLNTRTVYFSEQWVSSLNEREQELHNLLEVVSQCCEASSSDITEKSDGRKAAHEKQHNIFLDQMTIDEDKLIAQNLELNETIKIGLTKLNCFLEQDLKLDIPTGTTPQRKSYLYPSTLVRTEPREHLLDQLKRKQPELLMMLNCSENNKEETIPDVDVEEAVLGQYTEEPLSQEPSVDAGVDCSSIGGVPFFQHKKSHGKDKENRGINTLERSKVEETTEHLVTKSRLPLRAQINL
Particulars: 200 uM.

Series [5] deals with U138-MG. Description: Antiproliferative activity against human U138MG cells after 24 hrs by MTS assay. Format: functional, cell-based. In short, it runs like this: as §1
Series [6] concerns C6. Description: Antiproliferative activity against rat C6 cells after 24 hrs by MTS assay. Format: functional, cell-based. Particulars: C6, 24 h. The essentials:
as §1

The subject of series [7] is C6. Description: Antiproliferative activity against rat C6 cells assessed as reduction in cell viability at 100 uM after 24 hrs by MTS assay relative to control. Format: functional. The essentials:
as §1

Series [8] relates to U138-MG. Description: Induction of necrosis in human U138MG cells at 200 uM after 48 hrs by Annexin V/propidium iodide staining based flow cytometry. It is filed as functional, cell-based. In short, it runs like this:
as §2

For series [9], the system named is C6. As to the kind of experiment: Cell cycle arrest in rat C6 cells assessed as accumulation at G2/M phase at 100 uM after 24 hrs by propidium iodide staining based flow cytometry. It is filed as functional. In short, it runs like this:
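Cells grown to semi-confluence, treated 24 h (U138: 150 or 200 μM; C6: 50 or 100 μM), washed twice in PBS pH 7.4, harvested and resuspended at 10^6 cells/ml in Tris-HCl pH 7.6, 3.5 mM trisodium citrate, 0.1% NP40, 100 μg/mL RNase, 50 μg/mL PI. After 15 min, sub-G1, G0/G1, S and G2/M fractions read by flow cytometry.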

In series [10] the test system is U138-MG. As to the kind of experiment: Induction of apoptosis in human U138MG cells at 200 uM after 48 hrs by Annexin V/propidium iodide staining based flow cytometry. It is filed as functional, cell-based. In short, it runs like this:
as §2

A short description of series [11]: Toxicity in Caenorhabditis elegans N2 L1 larva assessed as mortality incubated for 30 mins on rotator and measured after 24 hrs. Format: organism-based. Particulars: in vivo. The essentials:
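Wild-type N2 worms kept on NGM plates seeded with E. coli OP50 at 20 °C and synchronized to L1 by bleaching. L1 larvae (2.500 worms per dose) exposed acutely to five doses from 6.25 to 200 mM, 20 °C, 30 min with constant rotation. Washed three times in M9, plated on OP50-seeded NGM, survivors counted at 24 h. LC50 derived from dose–response curves.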

The source made the active and inactive calls. No cut-off for these calls is given here.

The term IC50 denotes the midpoint of a concentration-inhibition curve. Low readings indicate inhibition by little substance, high ones a need for much substance. A word on the LC50: it is the concentration lethal to half of the exposed cells or organisms. As to `CCOC(=O)C1=C(C)NC(=S)NC1c1cccc(O)c1` (configuration not stated) [MONASTROL], the Activity in the series on U138-MG [1] is 20.8%; with C6 (Rattus norvegicus), 27.4%. Besides, the inhibition entry in [2] and in series [4] was “Active” throughout. The result with C6 [3], in the series with C6 [7], in the series on U138-MG [8], in the series on C6 [9] and with U138-MG [10] was Active. Moreover, the IC50 in the series on U138-MG [5] and with C6 [6] was greater than 200 µM in each case. The LC50 at 24 h in [11] amounted to 80.1 mM.

(Values after ChEMBL document CHEMBL4257511, “Effect of N-1 arylation of monastrol on kinesin Eg5 inhibition in glioma cell lines” (Medchemcomm, 2018).)
